Experiments:
Assay type in all cases: functional
Rattus norvegicus [1] = experiment: Ability to improve the adjuvant induced arthritis in right secondary lesion in rats at oral doses, 33 mg/kg
Summary of the method: (§1)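 Female Sprague–Dawley rats (150–170 g), six per group. Arthritis induced by subcutaneous plantar injection of 0.125 mg killed tubercle bacillus in liquid paraffin into the right hind paw. Dosing was 33 mg/kg orally, daily for 14 days, starting the day before adjuvant. Paw volumes were measured by mercury plethysmography every 2–3 days over 18 days. Primary lesion: right paw, days 0–8. Secondary lesions: right and left (uninjected) paws, days 9–18. Areas under the time-course curves were compared with controls by ANOVA.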

Rattus norvegicus [2] = experiment: Antiinflammatory activity was assessed by the ability to improve the adjuvant induced arthritis in right primary lesion in rats at oral doses, 33 mg/kg (volume change in the injected paw measured from day 0 to day 8); summary of the method: as §1
Cavia porcellus [3] = species on record: Cavia porcellus; experiment: Tested for effect on the production of Lipoxygenase (LO) metabolite, 5-HETE in guinea pig peritoneal polymorphonuclear neutrophils at 30 uM concentration
Summary of the method: (§2)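 Guinea pig peritoneal PMNs were incubated with [14C]arachidonic acid and stimulated with calcium ionophore A23187. Compounds were tested at 30 μM in 0.1 N NaOH–Krebs Ringer bicarbonate buffer. Radiolabeled cyclooxygenase and lipoxygenase products were identified by HPLC and GC-MS, separated by TLC and quantified by automatic scanning.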

Cavia porcellus [4] = species on record: Cavia porcellus; experiment: Tested for effect on the production of cyclooxygenase (COX) metabolite, PGE-2 (prostaglandin E2) of arachidonic acid in guinea pig peritoneal polymorphonuclear neutrophils at 30 uM concentration; summary of the method: as §2
Cavia porcellus [5] = species on record: Cavia porcellus; experiment: Tested for effect on the production of Lipoxygenase (LO) metabolite, 5,12-diHETE in guinea pig peritoneal polymorphonuclear neutrophils at 30 uM concentration; summary of the method: as §2
Rattus norvegicus [6] = experiment: Antiinflammatory activity was assessed by the ability to improve the adjuvant induced arthritis in left secondary lesion in rats at oral doses, 33 mg/kg (volume change in the injected paw measured from day 9 to day 18)
Cavia porcellus [7] = species on record: Cavia porcellus; experiment: Tested for effect on the production of cyclooxygenase (COX) metabolite, TXB2 of arachidonic acid in guinea pig peritoneal polymorphonuclear neutrophils at 30 uM concentration; summary of the method: as §2
Rattus norvegicus [8] = species on record: Rattus norvegicus; experiment: Antiinflammatory activity was assessed improvement of adjuvant induced arthritis in rats, determined by joint mobility of the paw; set-up: concentration or dose not given beside the values
Summary of the method: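 Adjuvant arthritis was induced in female Sprague–Dawley rats (150–170 g, groups of six) by right-hind-paw plantar injection of killed tubercle bacillus in paraffin. Treatment was 33 mg/kg orally, daily for 14 days, starting the day before adjuvant. Joint involvement was scored as the angle through which the hind paws moved easily, given as percent change versus nontreated controls.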

Cavia porcellus [9] = species on record: Cavia porcellus; experiment: Tested for effect on the production of cyclooxygenase (COX) metabolite, PGF2-alpha (prostaglandin F2-alpha) of arachidonic acid in guinea pig peritoneal polymorphonuclear neutrophils at 30 uM concentration; summary of the method: as §2

| SMILES | Reduction (Rattus norvegicus [1]) | Reduction (Rattus norvegicus [2]) | Reduction (Cavia porcellus [3]) | Reduction (Cavia porcellus [4]) | Reduction (Cavia porcellus [5]) | Reduction (Rattus norvegicus [6]) | Reduction (Cavia porcellus [7]) | Reduction (Rattus norvegicus [8]) | Reduction (Cavia porcellus [9]) |
| --- | --- | --- | --- | --- | --- | --- | --- | --- | --- |
| Cc1ccc(C(=O)c2ccc(O)c(C(C)C(=O)O)c2)s1 (configuration not stated) | 11% | 13% | -69% | 54% | -36% | 29% | 82% | -16% | 49% |
| CCCC(C(=O)O)c1cc(C(=O)c2cccs2)ccc1O (configuration not stated) | 30% | 26% | -33% | 87% | -42% | 52% | 86% | 33% | 50% |
| O=C1Oc2ccc(C(=O)c3cccs3)cc2/C1=C/c1ccc(C(F)(F)F)cc1 | 19% | 3% | 67% | 79% | 68% | 15% | 95% | 4% | 67% |
| CCC(CC)(C(=O)O)c1cc(C(=O)c2cccs2)ccc1OC | 16% | -11% |  |  |  | 42% |  | 42% |  |
| Cc1ccc(C(=O)c2ccc3c(c2)C(C)C(=O)O3)s1 (configuration not stated) | 19% | 10% | -3% | 65% | 15% | 36% | 86% | 15% | 28% |
| CC(C)(C)c1cc(/C=C2\C(=O)Oc3ccc(C(=O)c4cccs4)cc32)cc(C(C)(C)C)c1O | -7% | -28% | -11% | -14% | -8% | 8% | 26% | 17% | 6% |
| C=CCc1cc(C(=O)c2cccs2)cc2c1OC(=O)C2C (configuration not stated) | 6% | 1% | 14% | 88% | -24% | 17% | 93% | 5% | 77% |
| CCC(C(=O)O)c1cc(C(=O)c2cccs2)ccc1O (configuration not stated) | 64% | 20% | 16% |  | -33% | 76% | 92% | 60% | 65% |
| O=C(O)/C(=C\c1ccccc1)c1cc(C(=O)c2cccs2)ccc1O | 11% | 15% |  |  |  | -15% |  | 5% |  |
| CC(C)(C(=O)O)c1cc(C(=O)c2cccs2)ccc1O | 20% | 4% | -20% | 80% | -23% | 46% | 90% | 26% | 55% |
| CCCCC(C(=O)O)c1cc(C(=O)c2cccs2)ccc1O (configuration not stated) | 29% | 5% | 60% | 44% | 60% | 53% | 64% | 14% | 51% |
| COc1ccc(C(=O)c2ccc(O)c(C(C)C(=O)O)c2)cc1 (configuration not stated) | 31% | 12% | 5% |  | -10% | 22% | 89% | 7% | 58% |
| CC1C(=O)Oc2ccc(C(=O)c3ccc(F)cc3)cc21 (configuration not stated) | 10% | 5% | 6% | 46% | -25% | 31% | 76% | -1% | 47% |
| CC1C(=O)Oc2ccc(C(=O)c3ccco3)cc21 (configuration not stated) | 12% | -5% | 20% | 81% | 3% | 25% | 81% | 2% |  |
| CCC(CC)(C(=O)O)c1cc(C(=O)c2cccs2)ccc1O | 22% | 6% | -21% | 54% | -18% | 45% | 90% | 38% | 50% |
| CCCCC1C(=O)Oc2ccc(C(=O)c3cccs3)cc21 (configuration not stated) | -22% | 4% | 73% | 68% | 61% | -55% | 89% | -1% | 62% |
| CCC1(CC)C(=O)Oc2ccc(C(=O)c3cccs3)cc21 | 17% | 18% | 2% | 62% | -7% | 41% | 90% | 23% | 48% |
| CC1(C)C(=O)Oc2ccc(C(=O)c3cccs3)cc21 | 36% | 28% | 52% | 81% | 49% | 50% | 81% | 44% | -37% |
| CCCC1C(=O)Oc2ccc(C(=O)c3cccs3)cc21 (configuration not stated) | 41% | 23% | -2% | 85% | 7% | 67% | 81% | 61% | 49% |
| CC(C(=O)O)c1cc(C(=O)c2ccc(F)cc2)ccc1O (configuration not stated) | 32% | 22% | -1% | 46% | -8% | 56% | 74% | 33% | 49% |
| CC(C(=O)O)c1cc(C(=O)c2cccs2)ccc1O (configuration not stated) | 34% | 39% | -68% | 76% | -84% | 35% | 89% | -15% | 76% |
| CC(C(=O)O)c1cc(C(=O)c2ccco2)ccc1O (configuration not stated) | -5% | -31% | -14% | 87% | -17% | 13% | 87% | 7% | 61% |
| O=C(c1ccc2c(c1)C(C(=O)Nc1ccccc1)C(=O)O2)c1cccs1 (configuration not stated) | 6% | 8% | 94% | 93% | 85% | 25% | 93% | 1% | 86% |
| COc1ccc(C(=O)c2ccc3c(c2)C(C)C(=O)O3)cc1 (configuration not stated) | 5% | -9% | 50% |  | 44% | 22% | 70% | -9% | 51% |
| O=C1Oc2ccc(C(=O)c3cccs3)cc2/C1=C/c1ccc(Cl)cc1 | -18% | -5% | 71% | 77% | 73% | -14% | 93% | 12% | 69% |
| CCC1C(=O)Oc2ccc(C(=O)c3cccs3)cc21 (configuration not stated) | 51% | 13% | 20% | 79% | 9% | 81% | 90% | 52% | 62% |
| O=C1Cc2cc(C(=O)c3cccs3)ccc2O1 | 9% | 25% | -33% | 54% | -44% | -35% | 65% | 5% | 57% |
| O=C(c1ccc(O)c(C(Cc2ccccc2)C(=O)O)c1)c1cccs1 (configuration not stated) | 30% | 29% |  |  |  | 10% |  | 6% |  |
| CC1C(=O)Oc2ccc(C(=O)c3ccccc3)cc21 (configuration not stated) | 35% | 5% | 10% | 71% | -10% | 52% | 82% | 29% | 56% |

— ChEMBL document CHEMBL1123839, “5-Acyl-3-substituted-benzofuran-2(3H)-ones as potential antiinflammatory agents” (1987)
